Experiments:
[1] = molecular target: T1, Mineralocorticoid receptor (Homo sapiens, UniProt P08235); assay: Agonist activity at human mineralocorticoid receptor expressed in human A549 cells by fluorescence polarization assay; assay type: functional, cell-based
T1 sequence (P08235 whole entry): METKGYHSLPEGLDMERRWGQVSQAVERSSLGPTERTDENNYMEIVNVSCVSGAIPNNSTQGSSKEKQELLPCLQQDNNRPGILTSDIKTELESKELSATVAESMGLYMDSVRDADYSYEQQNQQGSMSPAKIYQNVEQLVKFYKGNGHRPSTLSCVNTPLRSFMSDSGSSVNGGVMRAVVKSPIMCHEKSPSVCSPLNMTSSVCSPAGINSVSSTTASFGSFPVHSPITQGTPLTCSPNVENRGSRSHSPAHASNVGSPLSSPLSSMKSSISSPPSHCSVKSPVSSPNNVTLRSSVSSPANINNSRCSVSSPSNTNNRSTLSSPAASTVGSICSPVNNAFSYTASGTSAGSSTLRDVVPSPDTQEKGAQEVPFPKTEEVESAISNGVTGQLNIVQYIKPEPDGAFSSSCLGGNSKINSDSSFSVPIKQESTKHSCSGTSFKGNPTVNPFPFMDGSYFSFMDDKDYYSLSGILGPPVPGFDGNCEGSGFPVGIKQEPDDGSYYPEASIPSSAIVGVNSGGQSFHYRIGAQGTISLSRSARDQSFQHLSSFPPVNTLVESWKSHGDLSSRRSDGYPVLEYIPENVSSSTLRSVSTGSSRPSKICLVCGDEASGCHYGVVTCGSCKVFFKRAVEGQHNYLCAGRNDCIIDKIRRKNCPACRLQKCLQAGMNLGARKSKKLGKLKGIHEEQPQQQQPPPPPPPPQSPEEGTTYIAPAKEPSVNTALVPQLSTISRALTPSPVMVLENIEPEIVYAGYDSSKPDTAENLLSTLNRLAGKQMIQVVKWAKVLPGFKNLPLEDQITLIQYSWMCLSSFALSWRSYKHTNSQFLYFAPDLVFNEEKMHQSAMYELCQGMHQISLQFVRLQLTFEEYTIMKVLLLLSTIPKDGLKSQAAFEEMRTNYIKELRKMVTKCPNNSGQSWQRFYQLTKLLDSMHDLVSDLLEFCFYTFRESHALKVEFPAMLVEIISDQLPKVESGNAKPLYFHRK

Rattus norvegicus [2] = assay: Antiinflammatory activity in Sprague-Dawley rat assessed as carrageenan-induced paw edema at 30 mg/kg, po administered as a single dose 2 hrs before carrageenan challenge measured 4 hrs post carrageenan challenge by plethysmometry relative to control
[3] = Oral bioavailability in Sprague-Dawley rat at 50 mg/kg; assay type: ADME, organism-based; conditions: in vivo
In short: (§1)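 Male Sprague-Dawley rats received a single intravenous (1 mg/kg) or oral (10 or 50 mg/kg) dose. Plasma pharmacokinetic parameters were derived from these profiles.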

Glucocorticoid receptor [4] = molecular target: T2, Glucocorticoid receptor (Homo sapiens, UniProt P04150); assay: Displacement of GS-red from glucocorticoid receptor by fluorescence polarization assay
T2 sequence (P04150 whole entry): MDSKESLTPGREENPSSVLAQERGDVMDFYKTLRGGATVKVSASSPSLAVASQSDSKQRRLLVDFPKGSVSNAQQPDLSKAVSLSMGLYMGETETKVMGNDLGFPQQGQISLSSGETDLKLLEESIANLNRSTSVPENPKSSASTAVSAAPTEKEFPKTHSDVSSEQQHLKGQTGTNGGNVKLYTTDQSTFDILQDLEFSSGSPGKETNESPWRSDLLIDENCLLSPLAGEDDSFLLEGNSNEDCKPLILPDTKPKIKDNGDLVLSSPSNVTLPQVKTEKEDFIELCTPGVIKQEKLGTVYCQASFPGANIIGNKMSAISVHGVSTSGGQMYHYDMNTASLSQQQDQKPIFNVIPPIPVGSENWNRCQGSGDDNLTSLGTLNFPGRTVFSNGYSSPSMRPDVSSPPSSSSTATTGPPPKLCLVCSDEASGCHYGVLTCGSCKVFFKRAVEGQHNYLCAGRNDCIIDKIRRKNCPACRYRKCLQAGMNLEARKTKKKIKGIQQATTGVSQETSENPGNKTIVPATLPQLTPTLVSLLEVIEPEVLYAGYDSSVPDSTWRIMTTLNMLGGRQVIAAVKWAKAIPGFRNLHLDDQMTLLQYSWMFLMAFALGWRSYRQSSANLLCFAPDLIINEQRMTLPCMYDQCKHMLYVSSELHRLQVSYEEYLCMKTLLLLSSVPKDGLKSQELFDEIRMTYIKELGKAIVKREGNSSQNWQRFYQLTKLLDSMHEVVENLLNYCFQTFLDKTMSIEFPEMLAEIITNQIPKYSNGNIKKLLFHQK

Blood [5] = assay: Antiinflammatory activity in human whole blood assessed as inhibition of IL-1beta-induced IL-8 production after overnight incubation by ELISA; assay type: functional, tissue-based
In short: (§2)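 Whole blood from two donors per experiment was collected into ACD-A. Compounds were added and the blood was incubated about 20 h at 37 °C under 5% CO2. Blood was then stimulated for 5 h with LPS (final 100 ng/mL, for TNFα) or IL-1β (final 10 ng/mL, for IL-8). Plasma TNFα or IL-8 was measured by ELISA. Efficacy was expressed as % of dexamethasone, and values are means of at least two experiments.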

Rattus norvegicus [6] = assay: Antiinflammatory activity in po dosed Freund's complete adjuvant-induced Lewis rat arthritis model assessed as reduction in onset of arthritis; assay type: functional, organism-based
In short: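 Male Lewis rats were inoculated with Mycobacterium butyricum in incomplete Freund's adjuvant. Oral dosing was daily and preventative, running from day 0 to day 21. Onset and progression of arthritis were followed, and ED50 was estimated from the dose response.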

[7] = Cmax in Sprague-Dawley rat at 10 mg/kg, po; assay type: ADME, organism-based; parameters: dose 10 mg/kg, route oral; conditions: in vivo; in short: as §1
Blood [8] = assay: Antiinflammatory activity in human whole blood assessed as inhibition of LPS-induced TNFalpha production after overnight incubation by ELISA relative to Dexamethasone; assay type: functional; in short: as §2
[9] = Cmax in Sprague-Dawley rat at 50 mg/kg, po; assay type: ADME, organism-based; parameters: dose 50 mg/kg, route oral; conditions: in vivo; in short: as §1
MG-63 [10] = assay: Induction of glutamine synthase expression in human MG63 cells after overnight incubation by spectrophotometry; assay type: cell-based
SAOS-2 = assay: Induction of alkaline phosphatase expression in human Saos2 cells after 3 days by spectrophotometry; assay type: cell-based; conditions: SAOS-2, 72 h
[11] = Tmax in Sprague-Dawley rat at 10 mg/kg, po; assay type: ADME, organism-based; parameters: dose 10 mg/kg, route oral; conditions: in vivo; in short: as §1
Glucocorticoid receptor [12] = molecular target: T2, Glucocorticoid receptor; assay: Transrepression activity at glucocorticoid receptor alpha in phorbol myristate acetate-stimulated human A549 cells assessed as inhibition of AP1 response element by luciferase reporter gene assay; assay type: cell-based
Blood [13] = assay: Antiinflammatory activity in human whole blood assessed as inhibition of TNF-alpha-induced IL-8 production after overnight incubation by ELISA relative to dexamethasone; assay type: functional
Glucocorticoid receptor [14] = molecular target: T2, Glucocorticoid receptor; assay: Transrepression activity at glucocorticoid receptor alpha in IL-1beta-stimulated human A549 cells assessed as inhibition of NFkappaB-dependent E-selectin transcription by luciferase reporter gene assay; assay type: cell-based
MG-63 [15] = assay: Induction of glutamine synthase expression in human MG63 cells after overnight incubation by spectrophotometry relative to prednisolone; assay type: cell-based
[16] = Drug level in plasma of Sprague-Dawley rat at 30 mg/kg, po measured after 6 hrs; assay type: ADME, organism-based; parameters: dose 30 mg/kg, route oral; conditions: read-out: Drug uptake
In short: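 Plasma exposure was measured in Sprague-Dawley rats 6 h after a single oral dose of 30 mg/kg given in the carrageenan paw edema study.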

Row | EC50 [1] | bioavailability [3] | Ki (Glucocorticoid receptor [4]) | EC50 (Blood [5]) | Cmax [7] | Cmax [9] | EC50 (MG-63 [10]) | Tmax [11] | EC50 (Glucocorticoid receptor [12]) | EC50 (Glucocorticoid receptor [14]) | concentration at 6 h [16] | SMILES | level, % of control at 30 mg/kg (Rattus norvegicus [2]) | Activity (Rattus norvegicus [6]) | Imax (Blood [8]) | Emax (SAOS-2) | Imax (Blood [13]) | Emax (MG-63 [15])
1 | > 5000 nM | 119% | 1.94 nM | 1140 nM | 285 ng/mL | 3210 ng/mL | 44 nM | 1.3 h | 33.2 nM | 33.8 nM | 788 nM | CN(C)C(=O)c1ccc(-c2ccc3c(n2)Oc2ccccc2[C@H]3C(C)(C)C(=O)Nc2nncs2)cc1F | 42% | Dose-dependent effect | 83% | 13% | 55% | 33%
2 | > 5000 nM | 107% | 1.64 nM | 628 nM | 351 ng/mL | 3080 ng/mL | 207 nM | 1 h | 17.7 nM | 6.89 nM | 1110 nM | CCN(C)C(=O)c1ccc(-c2ccc3c(n2)Oc2ccccc2[C@@H]3C(C)(C)C(=O)Nc2nncs2)cc1F | 54% | Dose-dependent effect | 91% | 24% | 76% | 53%
